Data published in ChEMBL document CHEMBL1137637, “Quinuclidine derivatives as potential antiparasitics” (Antimicrob Agents Chemother, 2007).
Values after ≈ are worked out from the molar mass of the structure shown.

Columns and labels:
L6 = assay: Cytotoxicity against rat L6 cells after 72 hrs by resazurin assay; format: cell-based; conditions: L6, 72 h
Method in brief: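 L-6 cells seeded at 4 × 10⁴ cells/ml in RPMI 1640 with 10% FBS and 2 mM L-glutamine. After 24 h, medium replaced with serial drug dilution and incubated for 72 h at 37°C in 5% CO2. Resazurin added for 2–4 h, fluorescence read at ex 536/em 588 nm. IC50 from sigmoidal curve. Duplicate, with an independent repeat for actives.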

Leishmania amazonensis [1] = assay: Inhibition of sterol biosynthesis in Leishmania mexicana amazonensis promastigotes assessed as reduction in endogenous 5-dehydro episterol level at 10 uM after 96 hrs by gas-liquid chromatography; format: functional; parameters: scale not given: the % may be the effect or the level left
Method in brief: (§1)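 L. mexicana promastigotes exposed to compound for 96 h. Total lipids extracted and neutral sterols separated from polar lipids by silicic acid column chromatography. Sterols analysed by TLC and by quantitative capillary gas-liquid chromatography with mass spectrometry. Composition expressed as mass % of free sterols, compared with untreated control.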

Leishmania amazonensis [2] = assay: Antileishmanial activity against Leishmania mexicana amazonensis promastigotes by trypan blue exclusion method; format: functional, organism-based
Method in brief: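 L. mexicana amazonensis promastigotes cultured in liver infusion-tryptose medium with lactalbumin and 10% FCS at 26°C, unagitated. Cultures started at 2 × 10⁶ cells/ml and drug added at 0.5–1 × 10⁷ cells/ml. Density counted by electronic particle counter and hemocytometer. Viability by trypan blue exclusion. Triplicate growth experiments.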

Trypanosoma cruzi = assay: Antitrypanosomal activity against trypomastigotes of Trypanosoma cruzi Tulahuen C2C4 containing lacZ gene in rat L6 cells after 4 days by chlorophenol red-beta-D-galactopyranoside/Nonidet assay; format: functional, organism-based; conditions: Tulahuen C2C4, L6, 96 h
Method in brief: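 L-6 rat myoblasts seeded at 2,000 cells/well in RPMI 1640 with 10% FBS and 2 mM L-glutamine. After 24 h, 5,000 T. cruzi Tulahuen C2C4 lacZ trypomastigotes added with serial drug dilution. Incubated at 37°C in 5% CO2 for 4 days. CPRG/Nonidet substrate added and colour read at 540 nm after 2–4 h. IC50 from sigmoidal curve. Duplicate determinations.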

Leishmania donovani = assay: Antileishmanial activity against Leishmania donovani MHOM/ET/67/L82 axenic amastigotes after 72 hrs by resazurin assay; format: functional, organism-based; conditions: MHOM/ET/67/L82, 72 h
Method in brief: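 L. donovani MHOM/ET/67/L82 amastigotes grown axenically at 37°C in synthetic minimal medium at pH 5.4 with 10% heat-inactivated FBS under 5% CO2. 1 × 10⁵ amastigotes per well with seven threefold dilutions, 30 to 0.041 μg/ml. After 72 h, resazurin added for 2–4 h more. Fluorescence read at ex 536/em 588 nm. IC50 taken from sigmoidal curve. Run in duplicate, with an independent repeat for actives.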

Plasmodium falciparum = assay: Antiplasmodial activity after 48 hrs against chloroquine and pyrimethamine-resistant Plasmodium falciparum K1 in human erythrocytes by [3H]hypoxanthine uptake; format: functional, organism-based
Method in brief: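 P. falciparum K1 in human red cells in RPMI 1640 with 5% Albumax, exposed to serial drug dilutions. Incubated 48 h at 37°C under reduced oxygen, then 0.5 μCi [³H]hypoxanthine per well for 24 h more. Cells harvested onto glass-fibre filters and counted by scintillation. Result expressed as % of untreated control, with IC50 from sigmoidal curve. Duplicate, plus an independent repeat for actives.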

Leishmania amazonensis [3] = assay: Inhibition of sterol biosynthesis in Leishmania mexicana amazonensis promastigotes assessed as reduction in exogenous cholesterol level at 10 uM after 96 hrs by gas-liquid chromatography; format: functional; parameters: scale not given: the % may be the effect or the level left; method in brief: as §1
Leishmania amazonensis [4] = assay: Inhibition of sterol biosynthesis in Leishmania mexicana amazonensis promastigotes assessed as reduction in endogenous episterol level at 10 uM after 96 hrs by gas-liquid chromatography; format: functional; parameters: scale not given: the % may be the effect or the level left; method in brief: as §1
[5] = tested on: Trypanosoma brucei rhodesiense; assay: Trypanocidal activity against Trypanosoma brucei rhodesiense STIB 900 bloodstream form after 72 hrs by resazurin assay; format: functional, organism-based; conditions: STIB 900, 72 h
Method in brief: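 T. b. rhodesiense STIB 900 bloodstream forms in MEM with 2-mercaptoethanol and 15% heat-inactivated horse serum, with serial drug dilutions. Incubated 72 h at 37°C in 5% CO2. Resazurin added for 2–4 h more, fluorescence read at ex 536/em 588 nm. IC50 from sigmoidal curve. Duplicate, with an independent repeat for actives.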

[6] = target: T1, Farnesyltransferase, putative (Leishmania major, UniProt Q4Q5W4); assay: Inhibition of Leishmania major recombinant squalene synthase expressed in Escherichia coli by liquid scintillation counter
T1 sequence (Q4Q5W4 whole entry): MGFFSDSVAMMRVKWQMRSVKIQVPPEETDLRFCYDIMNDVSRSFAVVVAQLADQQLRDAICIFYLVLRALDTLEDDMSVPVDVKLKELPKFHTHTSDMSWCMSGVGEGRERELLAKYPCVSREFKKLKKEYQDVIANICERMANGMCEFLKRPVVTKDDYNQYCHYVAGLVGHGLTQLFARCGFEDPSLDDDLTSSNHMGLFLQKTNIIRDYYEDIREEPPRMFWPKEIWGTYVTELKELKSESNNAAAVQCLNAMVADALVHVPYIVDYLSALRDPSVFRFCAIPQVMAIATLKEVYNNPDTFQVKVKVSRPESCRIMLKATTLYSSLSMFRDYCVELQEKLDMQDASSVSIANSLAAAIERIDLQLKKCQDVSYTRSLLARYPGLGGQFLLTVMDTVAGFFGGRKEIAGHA
Method in brief: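 Soluble E. coli extract expressing L. major SQS truncated by 16 N-terminal and 40 C-terminal residues. Buffer: 50 mM phosphate pH 7.4, 20 mM MgCl2, 5 mM CHAPS, 1% Tween 80, 10 mM DTT, BSA, 0.25 mM NADPH, and a glucose-6-phosphate/G6PDH regenerating system. Substrate 0.5 μM radiolabelled farnesyl pyrophosphate. Squalene band counted by scintillation. IC50 from hyperbolic plot of five concentrations in duplicate, usually run twice.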

Leishmania amazonensis [7] = assay: Inhibition of sterol biosynthesis in Leishmania mexicana amazonensis promastigotes assessed as reduction in endogenous cholesta-5,7,24-trien-3beta-ol level at 10 uM after 96 hrs by gas-liquid chromatography; format: functional; parameters: scale not given: the % may be the effect or the level left; method in brief: as §1

SMILES | IC50 (L6) | Activity (Leishmania amazonensis [1]) | MIC (Leishmania amazonensis [2]) | IC50 (Trypanosoma cruzi) | IC50 (Leishmania donovani) | IC50 (Plasmodium falciparum) | Activity (Leishmania amazonensis [3]) | Activity (Leishmania amazonensis [4]) | IC50 [5] | IC50 [6] | Activity (Leishmania amazonensis [7])
C1=C(c2cc3ccccc3o2)C2CCN1CC2 | 177 µM | 60% | > 10 µM | 61.3 µM | 82 µM | 6.2 µM | 12.2% | 27.8% | 17.1 µM | > 1 µM | 
COCCCOc1ccc(C#C[C@@]2(O)CN3CCC2CC3)c(Cc2ccccc2)n1 |  |  |  |  |  |  |  |  |  | 0.033 µM | 
CO[C@H]1CN(c2ccc(C#C[C@@]3(O)CN4CCC3CC4)c(Cc3ccccc3)n2)C[C@H]1O |  |  |  |  |  |  |  |  |  | 0.013 µM | 
Oc1ccc(C#CC2(O)CN3CCC2CC3)cc1 (stereo not given) | > 370 µM | 64.2% | > 10 µM | 90.4 µM | 20 µM | 18.7 µM | 20.1% | 15.7% | 53 µM | > 1 µM | 
OC1(C#Cc2cccnc2)CN2CCC1CC2 (stereo not given) | > 394 µM | 75.9% | > 10 µM | > 131 µM | 9.2 µM | 18.9 µM | 12.9% | 11.2% | 173 µM | > 1 µM | 
OC[C@H]1CC2CCN1C[C@@H]2C#Cc1cnc2ccccc2c1 (stereo not given in full) | 38.9 µM | 69.7% | > 10 µM | 33.8 µM | 40.3 µM | 2.7 µM | 18.7% | 11.6% | 10.9 µM | > 1 µM | 
CCOC(=O)c1ccc(C#C[C@H]2CN3CCC2C[C@@H]3CO)cc1 (stereo not given in full) | 55.2 µM | 55.5% | > 10 µM | 18.8 µM | > 96 µM | 1.1 µM | 23.6% | 11.4% | 3.8 µM | > 1 µM | 9.5%
OC1(C#Cc2cnccn2)CN2CCC1CC2 (stereo not given) |  | 52% | 3 µM (≈ 0.688 µg/mL) |  |  |  | 33.8% | 14.2% |  | > 1 µM | 
C1=C(c2cnc3ccccc3c2)C2CCN1CC2 | 276 µM | 74.5% | > 10 µM | 51.1 µM | 72.4 µM | 15 µM | 18.2% | 7.3% | 22.4 µM | > 1 µM | 
Cc1ccc(N)cc1C#CC1(O)CN2CCC1CC2 (stereo not given) | > 351 µM | 72.8% | > 10 µM | > 117 µM | 28.5 µM | 11.7 µM | 20.7% | 6.5% | 62.4 µM | > 1 µM | 
OC1(C#Cc2ccc3cc[nH]c3c2)CN2CCC1CC2 (stereo not given) | > 338 µM | 62.6% | > 10 µM | 26.2 µM | 11.4 µM | 7.1 µM | 19.9% | 17.5% | 19.9 µM | > 1 µM | 
Nc1ccc(C#CC2(O)CN3CCC2CC3)cn1 (stereo not given) | > 370 µM | 75.2% | > 10 µM | 97 µM | 10.8 µM | > 21 µM | 13.2% | 11.6% | 5.7 µM | > 1 µM | 
OC1(C#Cc2ccc(Cl)nc2)CN2CCC1CC2 (stereo not given) | > 342 µM | 71.7% | > 10 µM | > 114 µM | 16.3 µM | 9.3 µM | 20.1% | 8.2% | 53.3 µM | > 1 µM | 
COC(=O)c1ccc(N)c(C#CC2(O)CN3CCC2CC3)c1 (stereo not given) | > 300 µM | 74.3% | > 10 µM | 44.9 µM | 17.2 µM | 10.9 µM | 19.3% | 6.4% | 30.8 µM | > 1 µM | 
OC[C@H]1CC2CCN1C[C@@H]2C#Cc1ccc2ccccc2c1 (stereo not given in full) | 50.4 µM | 65.7% | > 10 µM | 5.3 µM | 12 µM | 3 µM | 23.1% | 11.2% | 1.4 µM | > 1 µM | 
CCOc1ccc(C#CC2(O)CN3CCC2CC3)cc1 (stereo not given) | > 332 µM | 45.4% | > 10 µM | 21.2 µM | 10.5 µM | 5.9 µM | 30% | 24.6% | 5.4 µM |  | 
O=C(O)c1ccc(C#CC2(O)CN3CCC2CC3)cc1 (stereo not given) | > 332 µM | 70.9% | > 10 µM | 90.2 µM | > 111 µM | > 18.4 µM | 21.9% | 7.2% | 146 µM | > 100 µM | 
COc1ccc(C#CC2(O)CN3CCC2CC3)cc1 (stereo not given) | > 350 µM | 66.8% | > 10 µM | 67.2 µM | 7 µM | 8.2 µM | 19.8% | 13.4% | 18.4 µM | > 1 µM | 
OC[C@@H]1CC2CCN1C[C@@H]2C#Cc1ccc2ccccc2c1 (stereo not given in full) | 40.1 µM | 68.4% | > 10 µM | 4.7 µM | 22.6 µM | 2.1 µM | 15.4% | 9.6% | 1.1 µM | > 1 µM | 6.6%
O=C(O)c1cc(C#CC2(O)CN3CCC2CC3)ccc1O (stereo not given) |  | 74% | > 10 µM |  |  |  | 20.4% | 5.6% |  | > 1 µM | 
CC(=O)c1ccc(C#CC2(O)CN3CCC2CC3)s1 (stereo not given) | 194 µM | 67.8% | > 10 µM | 72.6 µM | 18.9 µM | 10.2 µM | 22.3% | 9.9% | 30.3 µM | > 1 µM | 
CCCCCCCCCCCCCCCCOP(=O)([O-])OCC[N+](C)(C)C [MILTEFOSINE] |  |  |  |  | 0.338 µM |  |  |  |  |  | 
COc1cc([C@@H]2c3cc4c(cc3[C@H](O)[C@H]3COC(=O)[C@H]23)OCO4)cc(OC)c1OC [PODOFILOX] | 0.014 µM |  |  |  |  |  |  |  |  |  | 
